Assay results as given in ChEMBL document CHEMBL5376019, “Design, synthesis and evaluation of 2-phenylpyrimidine derivatives as novel antifungal agents targeting CYP51” (RSC Med Chem, 2024).
Converted amounts (≈) assume the structure as drawn.

Legend:
Candida albicans [1] = test: Antifungal activity against Candida albicans ATCC SC5314 assessed as fungal growth inhibition; assay type: functional
Method in brief: (§1)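 Broth microdilution per NCCLS M27-A3, with fluconazole as positive control. Assay medium was RPMI 1640 buffered with MOPS. Inocula were diluted to 1–5 × 10^3 CFU mL−1 and seeded in 96-well plates. Compounds were dissolved in DMSO and serially diluted in the growth medium. MIC was the read-out.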

Candida albicans [2] = test: Antifungal activity against Candida albicans CPCC400616 assessed as fungal growth inhibition; assay type: functional; method in brief: as §1
Candida tropicalis = test: Antifungal activity against Candida tropicalis CGMCC 2.3739 assessed as fungal growth inhibition; assay type: functional; method in brief: as §1
Cryptococcus neoformans = test: Antifungal activity against Cryptococcus neoformans CGMCC 2.3161 assessed as fungal growth inhibition; assay type: functional; method in brief: as §1
Candida parapsilosis = test: Antifungal activity against Candida parapsilosis GIM 2.190 assessed as fungal growth inhibition; assay type: functional; details: Lodderomyces parapsilosis; method in brief: as §1
Nakaseomyces glabratus = test: Antifungal activity against clinical isolate Candida glabrata assessed as fungal growth inhibition; assay type: functional; method in brief: as §1
Pichia kudriavzevii = test: Antifungal activity against Pichia kudriavzevii GIM 2.1 assessed as fungal growth inhibition; assay type: functional; method in brief: as §1
MDA-MB-231 = test: Cytotoxicity against human MDA-MB-231 cells assessed as reduction in cell viability at 32 uM incubated for 24 hrs by CCK-8 assay; assay type: toxicity, cell-based; details: mda-mb-231, 24 h
Method in brief: (§2)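 Cells from ATCC were grown in RPMI-1640 or DMEM with 10% FBS and 1% penicillin/streptomycin. They were seeded at 5 × 10^4 cells/well and allowed to adhere overnight at 37 °C, 5% CO2, with at least 6 replicates per group. Compounds were applied at 2–64 μM for 24 h; medium-only wells served as control. Viability was measured by CCK-8 absorbance at 450 nm.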

DU-145 = test: Cytotoxicity against human DU-145 cells assessed as reduction in cell viability at 32 uM incubated for 24 hrs by CCK-8 assay; assay type: toxicity, cell-based; details: du-145, 24 h; method in brief: as §2
L929 = test: Cytotoxicity against mouse L929 cells assessed as reduction in cell viability at 32 uM incubated for 24 hrs by CCK-8 assay; assay type: toxicity, cell-based; details: l929, 24 h; method in brief: as §2

SMILES | MIC (Candida albicans [1]) [µg/mL] | MIC (Candida albicans [2]) [µg/mL] | MIC (Candida tropicalis) [µg/mL] | MIC (Cryptococcus neoformans) [µg/mL] | MIC (Candida parapsilosis) [µg/mL] | MIC (Nakaseomyces glabratus) [µg/mL] | MIC (Pichia kudriavzevii) [µg/mL] | Activity (MDA-MB-231) | Activity (DU-145) | Activity (L929)
CC(C)c1cccc(-c2ncc(C(=O)NC(Cn3ccnc3)C(=O)c3ccccc3)cn2)c1 (racemic) | > 64 | > 64 | > 64 | > 64 | > 64 | > 64 | > 64 | – | – | –
O=C(NC(Cn1ccnc1)C(=O)c1ccccc1)c1ccc(-c2cncnc2)cc1 (racemic) | > 64 | > 64 | > 64 | > 64 | > 64 | > 64 | > 64 | – | – | –
O=C(NC(Cn1ccnc1)C(=O)c1ccccc1)c1noc2c1CCc1ccccc1-2 (stereo not drawn) | 8 (≈ 19.4 µM) | 8 (≈ 19.4 µM) | 4 (≈ 9.7 µM) | – | – | – | – | – | – | –
N#Cc1ccc(-c2ncc(C(=O)NC(Cn3ccnc3)C(=O)c3ccccc3)cn2)cc1 (racemic) | 4 (≈ 9.47 µM) | > 64 | > 64 | > 64 | > 64 | > 64 | > 64 | – | – | –
O=C(NC(Cn1ccnc1)C(=O)c1ccccc1)c1cnc(-c2ccc(Cl)cc2F)nc1 (racemic) | > 64 | > 64 | > 64 | > 64 | > 64 | > 64 | > 64 | – | – | –
O=C(NC(Cn1ccnc1)C(=O)c1ccc(F)cc1)c1cnc(-c2cccc(F)c2)nc1 (racemic) | 16 (≈ 36.9 µM) | > 64 | > 64 | > 64 | > 64 | > 64 | > 64 | – | – | –
OC(Cn1cncn1)(Cn1cncn1)c1ccc(F)cc1F [FLUCONAZOLE] | 0.5 (≈ 1.63 µM) | 1 (≈ 3.27 µM) | 0.5 (≈ 1.63 µM) | 4 (≈ 13.1 µM) | 2 (≈ 6.53 µM) | 4 (≈ 13.1 µM) | 8 (≈ 26.1 µM) | – | – | –
CC(C)(C)c1ccc(-c2ncc(C(=O)NC(Cn3ccnc3)C(=O)c3ccccc3)cn2)cc1 (racemic) | > 64 | > 64 | > 64 | > 64 | > 64 | > 64 | > 64 | – | – | –
O=C(NC(Cn1ccnc1)C(=O)c1ccccc1)c1cnc(-c2ccc(OC(F)(F)F)cc2)nc1 (racemic) | > 64 | > 64 | > 64 | > 64 | > 64 | > 64 | > 64 | – | – | –
Cc1ccc(C(=O)C(Cn2ccnc2)NC(=O)c2cnc(-c3cccc(F)c3)nc2)cc1 (racemic) | 1 (≈ 2.33 µM) | 4 (≈ 9.31 µM) | 1 (≈ 2.33 µM) | 64 (≈ 149 µM) | 4 (≈ 9.31 µM) | 8 (≈ 18.6 µM) | 4 (≈ 9.31 µM) | Non-Toxic | Non-Toxic | Non-Toxic
O=C(NC(Cn1ccnc1)C(=O)c1ccc(Br)cc1)c1cnc(-c2cccc(F)c2)nc1 (racemic) | 0.5 (≈ 1.01 µM) | 8 (≈ 16.2 µM) | 16 (≈ 32.4 µM) | > 64 | > 64 | > 64 | > 64 | – | – | –
O=C(NC(Cn1ccnc1)C(=O)c1ccccc1)c1ccc(-c2ccoc2)cc1 (racemic) | 16 (≈ 41.5 µM) | > 64 | > 64 | > 64 | > 64 | > 64 | > 64 | – | – | –
CC(C)(C)c1cccc(-c2ncc(C(=O)NC(Cn3ccnc3)C(=O)c3ccccc3)cn2)c1 (racemic) | > 64 | > 64 | > 64 | > 64 | > 64 | > 64 | > 64 | – | – | –
O=C(NC(Cn1ccnc1)C(=O)c1ccccc1)c1cnc(-c2cccc(OC(F)(F)F)c2)nc1 (racemic) | > 64 | > 64 | > 64 | > 64 | > 64 | > 64 | > 64 | – | – | –
O=C(NC(Cn1ccnc1)C(=O)c1ccccc1)c1cnc(-c2ccc(F)cc2)nc1 (racemic) | 16 (≈ 38.5 µM) | 32 (≈ 77 µM) | > 64 | > 64 | 64 (≈ 154 µM) | > 64 | > 64 | – | – | –
O=C(NC(Cn1ccnc1)C(=O)c1ccc(I)cc1)c1cnc(-c2cccc(F)c2)nc1 (racemic) | 1 (≈ 1.85 µM) | 32 (≈ 59.1 µM) | > 64 | > 64 | > 64 | > 64 | > 64 | – | – | –
O=C(NC(Cn1ccnc1)C(=O)c1ccccc1)c1cnc(-c2ccccc2Cl)nc1 (racemic) | 8 (≈ 18.5 µM) | 16 (≈ 37 µM) | 4 (≈ 9.26 µM) | > 64 | 32 (≈ 74.1 µM) | > 64 | 16 (≈ 37 µM) | – | – | –
